One compound from ChEMBL document CHEMBL3593173, “Discovery of novel N-(5-(tert-butyl)isoxazol-3-yl)-N'-phenylurea analogs as potent FLT3 inhibitors and evaluation of their activity against acute myeloid leukemia in vitro and in vivo” (Bioorg Med Chem, 2015) can be followed below.

Data set [1] in a line: Solubility in water. In kind it is physicochemical.
Data set [2] is described as follows: Solubility in PBS solution. It counts as physicochemical.
The nature of data set [3]: Solubility in SPSS. In kind it is physicochemical.
Data set [4] can be described thus: AUC (0 to 24 hrs) in Sprague-Dawley rat at 30 mg/kg, po after 15 mins to 24 hrs by HPLC method. On the set-up: dose 30 mg/kg, time < 24 hr, route oral. It counts as ADME, organism-based. The settings on record: in vivo. The procedure, abridged:
(§1)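 Sprague–Dawley rats (n = 3) fasted overnight, then given a single 30 mg/kg oral gavage dose in 25% PEG400, 5% DMSO and 70% distilled water. Heparinized blood was drawn at 15 min, 30 min, 1, 2, 4, 6, 12 and 24 h, and plasma was separated by centrifugation. Plasma levels were measured by liquid–liquid extraction and HPLC.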

Data set [5] in a line: Apparent half life in Sprague-Dawley rat at 30 mg/kg, po after 15 mins to 24 hrs by HPLC method. The settings on record: in vivo, read-out: t1/2(app) (converted). It counts as ADME, organism-based. The procedure, abridged:
as §1

For the next data set, the system named is THP-1. The data set can be described thus: Growth inhibition of human THP1 cells incubated for 72 hrs by MTT assay. It counts as functional, cell-based. The settings on record: THP-1, 72 h. In outline:
(§2)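 Leukemia cells were grown with 10% FBS at 37 °C in 5% CO₂; MV4-11 was kept in IMDM. Cells were seeded at 1–4 × 10⁴ per well, and an equal volume of medium containing increasing inhibitor concentrations was added. MTT was added for 2–4 h, formazan was dissolved in DMSO, and OD was read at 570 nm to derive IC50.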
In general terms: Tetrazolium dyes change colour on reduction, which living cells bring about.

The subject of another data set is Jurkat. The data set can be described thus: Growth inhibition of human Jurkat cells incubated for 72 hrs by MTT assay. It counts as functional, cell-based. The procedure, abridged: as §2
Data set [6] in a line: Growth inhibition of human A875 cells incubated for 72 hrs by MTT assay. It counts as functional, cell-based. The settings on record: A875, 72 h. The procedure, abridged: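 Non-leukemia lines were grown in RPMI 1640 or DMEM with 10% FBS at 37 °C in 5% CO₂. Cells were seeded at 2–5 × 10³ per well and incubated 24 h, then treated with diluted inhibitors for 72 h. MTT was added for 2–4 h, formazan was dissolved in DMSO, and OD was read at 570 nm to derive IC50.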

The test system of data set [7] is MV4-11. In words: Induction of apoptosis in human MV4-11 cells incubated for 48 hrs by Annexin V-FITC labeling based flow cytometry. It counts as functional, cell-based. (In flow cytometry, cells or beads pass a laser one at a time.)
Data set [8] relates to MV4-11. In words: Induction of apoptosis in human MV4-11 cells assessed as necrotic cells level at 1 nM incubated for 48 hrs by Annexin V-FITC labeling based flow cytometry (reference value: 3.76%). In kind it is functional.
Data set [9] has as its system MV4-11. The data set can be described thus: Induction of apoptosis in human MV4-11 cells assessed as late apoptotic cells level at 10 nM incubated for 48 hrs by Annexin V-FITC labeling based flow cytometry (reference value: 6.61%). It counts as functional.
Data set [10] relates to MV4-11. The data set can be described thus: Antitumor activity against FLT3-ITD bearing human MV4-11 cells xenografted in NOD-SCID mouse assessed as induction of complete tumor regression at 60 mg/kg/day, po. It counts as functional, organism-based. The procedure, abridged:
(§3)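 MV4-11 cells in exponential growth were washed three times in serum-free medium, resuspended at 1 × 10⁸ cells/mL and injected subcutaneously into NOD-SCID mice aged 5–6 weeks. At 100–200 mm³, tumors were randomized into 4 groups of 6. Dosing was 10, 30 or 60 mg/kg/d, or vehicle (25% PEG400 plus 5% DMSO in water), by oral gavage once daily. Tumor volume was measured every 3 days, and body weight and toxicity signs were monitored.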
A general note: Xenograft models place foreign cells or tissue in a host animal.

The test system of data set [11] is MV4-11. The data set can be described thus: Antitumor activity against FLT3-ITD bearing human MV4-11 cells xenografted in NOD-SCID mouse assessed as tumor growth inhibition at 30 mg/kg/day, po. In kind it is functional. The settings on record: MV4-11, po, read-out: TGI. The procedure, abridged:
as §3

Another data set has as its system Mus musculus. In words: Toxicity in FLT3-ITD bearing human MV4-11 cells xenografted NOD-SCID mouse assessed as induction of body weight loss at 10 to 60 mg/kg/day, po. The settings on record: in vivo. In kind it is organism-based. The procedure, abridged: as §3
The test system of data set [12] is MV4-11. In words: Inhibition of cell proliferation of FLT3-ITD bearing human MV4-11 cells xenografted in NOD-SCID mouse assessed as reduction in Ki67-positive cells in tumor tissues at 60 mg/kg/day, po qd for 7 days by immunohistochemistry. In kind it is functional, organism-based. In outline:
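NOD-SCID mice bearing subcutaneous MV4-11 xenografts were dosed at 60 mg/kg/d by oral gavage, once daily. Tumors were harvested 7 days later. Proliferation was scored by Ki67 immunostaining and apoptosis by TUNEL staining.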

≈ marks a conversion by molar mass, not a printed value. Calls of active or inactive are those of the source. The rule behind the calls is not given here.

By solubility is commonly meant the concentration that dissolves in the medium under given conditions. A low value points to little dissolved substance. The AUC(0-t) is exposure summed from dosing to a finite time, without extrapolation to infinity. A higher AUC(0-t) goes with high exposure. What is called IC50 is the concentration that gives 50% inhibition. Low readings indicate greater potency, high ones weaker potency. For the compound `COc1ccn2cc(-c3ccc(NC(=O)Nc4cc(C(C)(C)C)on4)cc3)nc2c1`, the solubility worked out at 304 µg/mL (≈ 749 µM) in data set [1], 36.6 µg/mL (≈ 90.3 µM) in [2] and 1.47 µg/mL (≈ 3.63 µM) in data set [3]. The AUC(0-t) at 24 h in data set [4] was found to be 14300 ng·h/mL. For the same compound, the half-life in data set [5] is 4.86 h. Also, the IC50 in the data set on THP-1 was 3.37 µM; with Jurkat, greater than 20 µM; in [6], greater than 20 µM. In addition, the Activity result was “Dose-dependent effect” in the data set on MV4-11 [7], 5.34% in the data set with MV4-11 [8], 18.6% in the data set on MV4-11 [9] and “Non-toxic” in the data set on Mus musculus. The outcome in the data set on MV4-11 [10] was Active. Also, the inhibition in vivo at 30 mg/kg/day in the data set on MV4-11 [11] was found to be 87%. Besides, the inhibition entry with MV4-11 [12] was “Active”.
